Our source for the Activity, inhibition and IC50 values is ChEMBL document CHEMBL1833937, “Structure-based design of pseudopeptidic inhibitors for SIRT1 and SIRT2” (J Med Chem, 2011).

Series [1] relates to SH-SY5Y. In words: Cytotoxicity against human SH-SY5Y cells at 10 uM by LDH assay. Format: functional, cell-based. The method in brief: (§1)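 After plating at 10^5 cells/well and 24 h attachment, cells exposed 5 h to compound together with etoposide; cytotoxicity read as lactate dehydrogenase released into culture medium by a commercial LDH kit.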
In series [2] the target is Histone deacetylase (Homo sapiens) (UniProt Q13547+O15379+Q9UBN7+Q92769+Q9UQL6+Q8WUI4+Q9BY41+Q96DB2+P56524+Q9UKV0+Q969S8). In words: Inhibition of HDAC in human HeLa nuclear extract at 200 uM after 1 hr by Fluor de Lys-based fluorescence assay. Format: protein assay. The method in brief: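 HeLa nuclear extract as HDAC source, 50 μM acetylated Fluor de Lys HDAC substrate, compounds 200 μM in HDAC assay buffer; substrate addition starts reaction, 1 h at 37 °C. Developer plus […], 15 min at 25 °C; fluorescence ex 355/em 460 nm. Run twice; means and standard deviations.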

Series [3] deals with T1, NAD-dependent protein deacetylase sirtuin-1 (Homo sapiens, UniProt Q96EB6).
T1 sequence (Q96EB6 whole entry): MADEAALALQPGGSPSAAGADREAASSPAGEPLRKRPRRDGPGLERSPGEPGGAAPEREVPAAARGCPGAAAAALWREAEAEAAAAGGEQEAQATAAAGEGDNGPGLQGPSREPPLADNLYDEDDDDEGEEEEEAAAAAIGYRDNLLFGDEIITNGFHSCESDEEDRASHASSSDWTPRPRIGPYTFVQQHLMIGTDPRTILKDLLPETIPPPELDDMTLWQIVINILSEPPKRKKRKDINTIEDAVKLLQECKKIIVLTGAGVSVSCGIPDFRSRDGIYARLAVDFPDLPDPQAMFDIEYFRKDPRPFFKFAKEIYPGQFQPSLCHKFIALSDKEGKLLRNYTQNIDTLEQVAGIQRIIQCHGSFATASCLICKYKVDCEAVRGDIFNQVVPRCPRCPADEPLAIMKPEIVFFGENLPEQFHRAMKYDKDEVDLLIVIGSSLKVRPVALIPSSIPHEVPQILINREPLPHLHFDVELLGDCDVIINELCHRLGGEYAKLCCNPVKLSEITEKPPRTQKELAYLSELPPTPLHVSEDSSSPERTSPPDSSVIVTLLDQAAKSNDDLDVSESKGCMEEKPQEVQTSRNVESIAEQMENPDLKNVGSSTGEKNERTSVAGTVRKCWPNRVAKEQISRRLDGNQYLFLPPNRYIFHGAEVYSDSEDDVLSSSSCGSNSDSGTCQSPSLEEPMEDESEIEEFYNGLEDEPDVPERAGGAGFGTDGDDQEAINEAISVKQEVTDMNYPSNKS
In words: Inhibition of recombinant GST-tagged SIRT1 after 1 hr by Fluor de Lys-based fluorescence assay. The method in brief: (§2)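 Fluor de Lys deacetylation: GST-SIRT1 with KI177 substrate at 40 μM or GST-SIRT2 with KI179 substrate at 138 μM (70% of Km; Km 58 and 198 μM), 500 μM NAD+, assay buffer with 1 mg/mL BSA, DMSO 2.5 μL per 50 μL. Substrate, NAD+ and compound preincubated 5 min rt; enzyme starts reaction, 1 h 37 °C. Developer plus 2 mM nicotinamide, 45 min 37 °C; ex 355/em 460 nm. IC50 from 9-point dose-response (0.0001–2000 μM), at least three repeats.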

Series [4] addresses T2, NAD-dependent protein deacetylase sirtuin-1 (Homo sapiens) (UniProt Q96EB6).
T2 sequence (whole entry): T1 sequence (Q96EB6 whole entry)
The experiment in a line: Inhibition of human SIRT1 in human astrocytes assessed as increase in p53 acetylation level at 10 uM after 5 hrs by Western blot analysis in presence of etoposide-induced DNA damage. The format is cell-based. Put shortly:
(§3)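 Cells seeded at 10^5 per well and treated 24 h later with compound plus etoposide together for 5 h. Lysates (M-PER) cleared 16000g 20 min, equal protein on 4–12% SDS-PAGE, blotted to nitrocellulose, probed with rabbit monoclonal anti-acetyl-p53 (K382), actin as loading control, HRP secondary and chemiluminescence.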

Series [5] has as its target T2, NAD-dependent protein deacetylase sirtuin-1 (Homo sapiens). In words: Inhibition of human SIRT1 in SH-SY5Y cells assessed as increase in p53 acetylation level at 10 uM after 5 hrs by Western blot analysis in presence of etoposide-induced DNA damage. The format is cell-based. The method in brief: as §3
Series [6] shares this target. In words: Inhibition of human SIRT1 in ARPE19 cells assessed as increase in p53 acetylation level at 10 uM after 5 hrs by Western blot analysis in presence of etoposide-induced DNA damage. The format is cell-based. The method in brief:
as §3

A short description of series [7]: Cytotoxicity against human astrocytes at 10 uM by LDH assay. Format: cell-based. The conditions noted are these: astrocyte. Put shortly: as §1
The target in series [8] is T3, NAD-dependent protein deacetylase sirtuin-2 (Homo sapiens, UniProt Q8IXJ6).
T3 sequence (Q8IXJ6 whole entry): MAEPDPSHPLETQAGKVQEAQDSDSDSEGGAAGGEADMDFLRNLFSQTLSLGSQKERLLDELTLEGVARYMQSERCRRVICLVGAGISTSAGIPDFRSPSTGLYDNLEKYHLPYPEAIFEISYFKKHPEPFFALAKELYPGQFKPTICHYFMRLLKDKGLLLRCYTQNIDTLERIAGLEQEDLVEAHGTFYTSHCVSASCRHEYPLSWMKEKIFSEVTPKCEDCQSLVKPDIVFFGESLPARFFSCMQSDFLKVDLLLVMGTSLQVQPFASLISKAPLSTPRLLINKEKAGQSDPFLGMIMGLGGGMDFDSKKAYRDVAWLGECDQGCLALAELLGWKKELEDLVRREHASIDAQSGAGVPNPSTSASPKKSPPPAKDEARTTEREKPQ
The experiment in a line: Inhibition of recombinant GST-tagged SIRT2 after 1 hr by Fluor de Lys-based fluorescence assay. The method in brief: as §2

Series [9] can be described thus: Cytotoxicity against human ARPE19 cells at 10 uM by LDH assay. The note with it: arpe-19, 10 µM. The format is cell-based. Put shortly:
as §1

The target of series [10] is T2, NAD-dependent protein deacetylase sirtuin-1 (Homo sapiens). The experiment in a line: Inhibition of recombinant GST-tagged SIRT1 at 200 uM after 1 hr by Fluor de Lys-based fluorescence assay. The method in brief: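 Single-point Fluor de Lys test at 200 μM: GST-SIRT1 (40 μM KI177 substrate) or GST-SIRT2 (138 μM KI179 substrate), 500 μM NAD+, BSA-supplemented buffer, 5 min rt preincubation, enzyme-started 1 h at 37 °C. Developer with 2 mM nicotinamide 45 min 37 °C; fluorescence ex 355/em 460 nm. Percent inhibition ± standard deviation.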

Series [11] relates to SH-SY5Y. In words: Cytotoxicity against human SH-SY5Y cells at 100 uM by LDH assay. Format: functional, cell-based. The method in brief: as §1
For series [12], the target named is T2, NAD-dependent protein deacetylase sirtuin-1 (Homo sapiens). The experiment in a line: Inhibition of human SIRT1 in SH-SY5Y cells assessed as increase in p53 acetylation level at 100 uM after 5 hrs by Western blot analysis in presence of etoposide-induced DNA damage. Format: cell-based. The method in brief: as §3

Active and inactive are the calls of the source. The calls are words filed in the database; no cut-off is given here. Where a SMILES comes first, the peptide text is derived from it. [ ]: non-standard residue; d: D form. Lys(Thioacetyl) = CC(=S)NCCCC[C@H](N)C(=O)O

For the compound `CC(=S)NCCCC[C@H](NC(=O)OCc1ccccc1)C(=O)NCC(=O)c1ccccc1`, in the series with SH-SY5Y [1], the result was inactive. The compound also yielded an inhibition in series [2] of 5.1%. Moreover, the half-inhibitory concentration (IC50) in [3] stood at 1.6 µM; in series [8] it was 4.3 µM. For the same compound, the result in series [4], in [5] and in series [6] was Active. Further, the Activity result in [7] and in series [9] was “Non-toxic” each time.

For `CC(=S)NCCCC[C@H](NC(=O)OCc1ccccc1)C(=O)N[C@@H](C)C(=O)O`, the outcome in the series on SH-SY5Y [1] was inactive. In addition, in series [2], the inhibition is 3.9%. Moreover, the IC50 amounted to 1.3 µM in series [3] and 17 µM in series [8]. For the same compound, the result in [5] was Active.

In the case of `CC(=O)N1CCC[C@H]1C(=O)N[C@@H](CCCCNC(C)=S)C(=O)N[C@@H](C)C(=O)O`, the IC50 in series [3] was found to be 0.37 µM; in series [8], 31 µM.

With `CNC(=O)[C@H](C)NC(=O)[C@H](CCCCNC(C)=S)NC(=O)[C@H](C)NC(C)=O`, the IC50 was 0.4 µM in [3] and 2.9 µM in [8].

Turning to `CC(=S)NCCCC[C@H](NC(=O)CCc1ccccc1O)C(=O)N[C@@H](C)C(=O)O`, the inhibition in series [2] was determined as 5.6%. Moreover, the concentration for half-maximal inhibition (IC50) in [3] was determined as 1 µM; in [8], 53 µM.

Regarding `CC(=S)NCCCC[C@H](N)C(=O)N[C@@H](C)C(=O)O`, the inhibition in series [10] turned out to be 46.9%.

Turning to `CC(=S)NCCCC[C@H](NC(=O)OCc1ccccc1)C(=O)Nc1ccccc1O`, the inhibition in [2] amounted to 1.9%. In addition, the 50% inhibitory concentration (IC50) was found to be 5.1 µM in series [3] and 7.4 µM in series [8].

Turning to `CC(=S)NCCCC[C@H](NC(=O)[C@H](C)NC(=O)OC(C)(C)C)C(=O)N[C@@H](C)C(=O)O`, the inhibition in series [2] was determined as 10.1%. In addition, the figures for the IC50 in series [3] and in [8] were 0.77 µM and 6.5 µM, respectively.

`CC(=S)NCCCC[C@H](NC(=O)[C@H](C)N)C(=O)N[C@@H](C)C(=O)O`: the results for the 50% inhibitory concentration (IC50) in series [3] and in series [8] were 0.66 µM and 36 µM, respectively.

In series [2], `CC(=S)NCCCC[C@H](NC(=O)OCc1ccccc1)C(=O)Nc1ccccc1` returned an inhibition of 2.5%. The results for the half-inhibitory concentration (IC50) in series [3] and in series [8] were 9.9 µM and 15 µM, respectively.

`COC(=O)[C@H](C)NC(=O)[C@H](CCCCNC(C)=S)NC(C)=O`: the IC50 in series [3] amounted to 51 µM; in [8], 862 µM.

Take `CC(=S)NCCCC[C@H](NC(=O)OCc1ccccc1)C(=O)NC1CCCCC1`: the inhibition in [2] came out at 75.4%. Also, the 50% inhibitory concentration (IC50) in [3] worked out at 23 µM.

In series [2], `CC(=S)NCCCC[C@H](NC(=O)OCc1ccccc1)C(=O)Nc1ccccc1F` yielded an inhibition of 1.4%. The figures for the half-inhibitory concentration (IC50) in [3] and in [8] were 7.4 µM and 16 µM, respectively.

On to `CSCC[C@H](NC(=O)[C@H](CC(C)C)NC(=O)[C@H](CCCCNC(C)=S)NC(=O)[C@H](CCCCN)NC(=O)[C@@H](N)Cc1cnc[nH]1)C(=O)O` (H-HK[Lys(Thioacetyl)]LM-OH), for which the IC50 in [3] was 0.31 µM; in series [8], 6.3 µM.

Compound `CC(=S)NCCCC[C@H](NC(=O)CCc1ccccc1F)C(=O)N[C@@H](C)C(=O)O` yielded an inhibition in series [2] of 16.3%. Moreover, the IC50 amounted to 1.3 µM in series [3] and 27 µM in [8].

In the case of `CC(=S)NCCCC[C@H](NC(=O)[C@@H]1CCCN(C(=O)OC(C)(C)C)C1)C(=O)N[C@@H](C)C(=O)O`, the outcome with SH-SY5Y [1] and in the series with SH-SY5Y [11] was inactive. The compound also had an inhibition in series [2] of 23.7%. The IC50 amounted to 0.97 µM in series [3] and 13 µM in [8]. Besides, the outcome in [12] and in series [5] was Active.

In [2], `CC(=S)NCCCC[C@H](NC(=O)[C@H](N)Cc1ccccc1)C(=O)N[C@@H](C)C(=O)O` registered an inhibition of 7.6%. Moreover, in series [3], the half-inhibitory concentration (IC50) amounted to 18 µM.

On to `CC(=S)NCCCC[C@H](NC(=O)CCc1ccccc1)C(=O)N[C@@H](C)C(=O)O`, for which the inhibition in [2] amounted to 8.5%. Also, the half-inhibitory concentration (IC50) in series [3] amounted to 0.99 µM; in [8], 56 µM.

On to `COC(=O)[C@H](C)NC(=O)[C@H](CCCCNC(C)=S)NC(=O)[C@H](C)NC(C)=O`, for which the concentration for half-maximal inhibition (IC50) in series [3] worked out at 1 µM; in [8], 13 µM.
